Measured values taken from PubChem BioAssay AID720661 (The Scripps Research Institute Molecular Screening Center, 2013).
Active and inactive are the calls of the source.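 Rule for the calls: active = EC50 of 10 µM or lower; inactive = EC50 above 10 µM.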

System: 293 cells GAL4-VP16 luciferase reporter, luminescence
Assay: GAL4-VP16 luciferase reporter activators, dose response, counter-screen for BRM (SMARCA2) activator project, cell-based, luminescence, late stage (AID 720661)
Method in brief: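 Material: 293 cells carrying GAL4-VP16 and pGL4.31 reporter; Quantity: 2,500 cells/well; Measured by: One-Glo luminescence; Read-out: EC50 from sigmoidal fit of % activation; Incubation: 24 h compound treatment, 37 °C.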

SMILES	EC50
Cc1nc(NC(=O)c2cccc(Br)c2)sc1C	> 91.2 µM (inactive)
Cc1cc(C)c2nc(NC(=O)C(C)C)sc2c1	> 91.2 µM (inactive)
Oc1ccccc1OCc1nc2ccccc2s1	> 91.2 µM (inactive)
Cc1ccc(Nc2nc(-c3ccccc3)c(C)s2)cc1	> 91.2 µM (inactive)
Clc1ccc(Cc2nc(-c3ccccc3)cs2)cc1	> 91.2 µM (inactive)
COc1ccc(-c2nc(C#N)c(NC3CC3)o2)cc1	> 91.2 µM (inactive)
O=C(NCC1(c2nc(-c3ccccc3)cs2)CCOCC1)c1cccc(-c2noc(C(F)(F)F)n2)c1	> 91.2 µM (inactive)
